Measured values reported in the EternaBench riboswitch data.

Tested on: MS2 coat protein
Assay: apparent Kd, MS2 coat protein; higher = weaker binding; RNA-MaP array; FMN 200 µM where present
In short: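 Stalled E. coli RNA polymerase produced the designs on Illumina sequencing-chip clusters. SNAP-549-labelled MS2 coat protein was added from 0.7 or 1.5 nM, doubling to 3 µM, without and then with constant ligand, in 100 mM Tris-HCl pH 7.5, 80 mM KCl, 4 mM MgCl2, BSA, DTT, yeast tRNA and Tween-20. The apparent Kd is the median of filtered per-cluster fits of green signal normalised to red-channel RNA signal and control-cluster median Fmax.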

[1] = designed as: OFF switch for flavin mononucleotide, no ligand
[2] = ligand present: flavin mononucleotide, designed as: OFF switch for flavin mononucleotide
[3] = designed as: ON switch for flavin mononucleotide, no ligand
[4] = ligand present: flavin mononucleotide, designed as: ON switch for flavin mononucleotide

Row | Sequence | apparent Kd [1] | apparent Kd [2] | apparent Kd [3] | apparent Kd [4]
1 | UCGCGGGUGCAGAAGGGAUAGGCCUAUUUUCGUGGUAUCCAAACUUAACAUGAGGAUCACCCAUGUCAGGAUAUGCCCACGCGA | 8.72 nM | 10.7 nM |  | 
2 | AAUUAUAUGUAGAAGGUACUAACAUAUGUGUUGUAAGGAUAUACCAAAUUAUUAGUUAUCAAGUUACAUGAGGAUCACCCAUGU |  |  | 12.3 nM | 7.36 nM
3 | AGCCUUAGAGGAUAUACAUGAUCCUCCAUCGCGAAAGGGCUACAUGAGGAUCACCCAUGUAGAAGGCUGAGGGA | 20.1 nM | 33.6 nM |  | 
4 | UGGAACUAGGGAGGAUAUGGGAAGAUACAUGAGGAUCACCCAUGUUUAAGAAUGCCGAGAGGCAACUAGAAGGCCCUAGUACCU |  |  | 454 nM | 20.3 nM
5 | CCUCUACAUGAGGAUCACCCAUGUGAGGAUAUGCGAGGCGCGCUCGAUGAGCACGCCGGUAGAAGGCAUGUGGU | 23.8 nM | 51.6 nM |  | 
6 | GUAGCAUUGUGAGGAUAUCCAUAUCCGAAAGGGACAUGAGGAUCACCCAUGUCGCGAAAGCGGUGGGAGAAGGCACUAUGCUAC |  |  | 4.31 nM | 4.03 nM
7 | CAACGUGGAGGAUAUUAGCGAGACAACAUGAGGAUCACCCAUGUGGUACUCAUCUCCUCCUGAGAAGGCUACGCCC | 11.8 nM | 12.3 nM |  | 
8 | UUAGAUUAUGAAGGAUAUGGAUCUUAUUAUUAACCAGAAGGUCAACUCAACAUGAGGAUCACCCAUGUAUAAAGGGUAUUAGUU | 134 nM | 132 nM |  | 
9 | UAUUAUUUAUGAUAUUAUGACAGUAGAAGGCUAUACAUGUUGAUACAUGAGGAUCACCCAUGUAUAGAGGAUAUAUACAUAAAU | 1010 nM | 884 nM |  | 
10 | UACUAUAAGGAGGAUAUCGUAUCGGAAACGAUACGAGAAGGCUUAACAUGAGGAUCACCCAUGUUCUUCAAUAA | 16.6 nM | 18.3 nM |  | 
11 | CUAGACAGAUCAGGAUAUCAUCGCAUGGUGCAUCCCUGUGAUUACAUGAGGAUCACCCAUGUGCAUGAGAAGGGAUUACUAUGU | 46.5 nM | 13.1 nM |  | 
12 | UAUCUAUUUAUGGGAUUAGAUUAUGAGGAUAUCAUUUUUUUAUACAUGAGGAUCACCCAUGUUUCUGAGAAGGCAUAUUUAAUA |  |  | 22.2 nM | 8.12 nM
13 | GUGAGGUCAGGAUAUGCAUGGCGGGACUUGCGUCGUGGCGUGGAGAAGGGACAUGAGGAUCACCCAUGUGGAGG | 115 nM | 95 nM |  | 
14 | GCUGUCGCUUGAGGAUAUGGUCAGCUUUGCUGACCAGAAGGCAUGUCAAUAGACAUGAGGAUCACCCAUGUAGUAAGGGCGGCU |  |  | 339 nM | 122 nM
15 | UUUUUAUUUGCAGGAUAUUGUAUUUUAUUACAUCAAGAAGGGCAUUACAUGAGGAUCACCCAUGUCUUCCUAUGGUUAACUAGU | 12.3 nM | 10.2 nM |  | 
16 | UAUAUAUAGUAAGGAUAUGUAUUAAUUGUAUAAACAGAAGGUACUGACAUGAGGAUCACCCAUGUUUUAGUGUGGGCAUGUAGA | 91.3 nM | 149 nM |  | 
17 | AUAAUGAGAGGAUAUACAUGAGGAUCACCCAUGUAAUUAACACGGCGAGCUCCAAUACGUAGAAGGCUCAUUUA | 49.2 nM | 35 nM |  | 
18 | UCGGCGCGAGGAUAUGCGGCUGGUGCUUCGGGCCCUCGCGUACAUGAGGAUCACCCAUGUAGAAGGCGCGCCGC | 32.2 nM | 38.6 nM |  | 
19 | UUCAUCAAUGAAGGAUAUCUAUAUCCAACAUGAGGAUCACCCAUGUUGAGGAUCACCCAUGUAAAGGAGAAGGUUAAUAUAACU |  |  | 35.9 nM | 31.4 nM
20 | GGAUAGGACAGAGGAUAUACGUGCUAGAGAUACUAGCAAAAUUUCCUCACAUGAGGAUCACCCAUGUAGAAGGCUGUCCUUUCG | 17.9 nM | 473 nM |  | 
21 | UUGGACGUCGUAGGAUAUGUAGCAUAUUCCUACAUGAGGAUCACCCAUGUUGACAUGGAAGAAGGACAGAAGGACGAUGUCCAU |  |  | 5.61 nM | 5.36 nM

Row | Sequence | apparent Kd [1] | apparent Kd [2] | apparent Kd [3] | apparent Kd [4]
22 | AAAAAAAAAAGGCAGGAUAUUCAAAAAAAAACAUGAGGAUCACCCAUGUAAAAAAAAAAAAAAUGGAAGAAGGGCCAAAAAAAAAA |  |  | 21.1 nM | 22.5 nM
23 | UUAUUUUGUCAAGGAUAUGUAUUAUUGAUUUGAAAACAUGAGGAUCACCCAUGUAUAUGGUGGGAACAGAAGGUGAAUAAGUAA | 248 nM | 235 nM |  | 
24 | AAUAUAAAAGAGCUGGAUAACUCGACAUGAGGAUCACCCAUGUAGGAUAUCAGCACGAUAAGUGCUGAGAAGGACAACCAGCUC | 14.7 nM | 16.2 nM |  | 
25 | GGACAUGUACAGAAGGGCAAUUUAUUUAUUGAUUAUUUAGUUCUGUAUUGCAGGAUAUGUAAAACAUGAGGAUCACCCAUGUCC |  |  | 73.5 nM | 56.4 nM
26 | GCGUAACAUGAGGAUCACCCAUGUACCCGAGAAUUCGGGUCUAGAAGGGUGACCGGUCGUUUGGCACAGGAUAUAGACGUUGUG |  |  | 30.7 nM | 11.3 nM
27 | AGUGUCAUCGAGAAGGCCUUGACAUGAGGAUCACCCAUGUUGUAACAUGGGAGGAUAUCGAUGAUACAGCUACGUUUCGUAGCA |  |  | 625 nM | 47.3 nM
28 | GCCAUCGCAUGAGGAUAUGGCACCGUUUCGGUGCCAGAAGGCAUGUCAUAAGACAUGAGGAUCACCCAUGUGAAUAAGAUGGCA |  |  | 360 nM | 38.5 nM
29 | GAAAAGAAAGGAUAUACAGGGAAAUGAACCGCACGUAAACCACAUGAGGAUCACCCAUGUAGAAGGUUCAGUGC | 10.7 nM | 14.4 nM |  | 
30 | GGUACUCAAAGAGUACCAAUACGAACAUGAGGAUCACCCAUGUAGGAUAUGCUACUCAAAGAGUAGCAGAAGGACGUGUGCCUU | 21.4 nM | 42.4 nM |  | 
31 | GGAAAAUGAGGAUAUACAUGUUUGAUACCUCUACGCCCGCAACAUGAGGAUCACCCAUGUAGAAGGCAUGAAAA | 15.4 nM | 44.2 nM |  | 
32 | ACCCGCAAACGUUGGAAUCGUAAGAGAAGGUGGACAUGAGGAUCACCCAUGUGCAUCCUGCGUUCCAAGGAUAUCUUACUGAAU | 10.9 nM | 48 nM |  | 
33 | UGAGCUACAGGAUAUACGUGACGACCGUGAGGUCGAAGGUUACAUGAGGAUCACCCAUGUAGAAGGGUAGUUCU | 148 nM | 148 nM |  | 
34 | CCUUUGCUAUAUACAUGAGGAUCACCCAUGUCCACUGACAGACAGGAUAUCCUUAGAAACUAGCAGGAGAAGGGUCAGUCAUAC |  |  | 263 nM | 328 nM
35 | AUACCACGAGGAUAUCGUCUAUUUCACAUGAGGAUCACCCAUGUUAUCUUUGUUUUGUUUCGAGAAGGCGUGUUUU | 30.9 nM | 20.9 nM |  | 
36 | GGAUAUGUCGUCUACAUGAGGAUCACCCAUGUCGAUAGACAUGAGGAUAUCGAUAAGAAUUGUAUCGAGAAGGUAUGUAGGUCC |  |  | 23 nM | 30.2 nM
37 | CCCUCACAUGAGGAUCACCCAUGUCAGGAUAUUCGAACGGUGUGUUUUUGGCCAGUUGGAAGAAGGGACAUAAA | 29.7 nM | 117 nM |  | 
38 | GCCUCAUAGUAGAAGGGACUUAGGCAGUUAAGCAUCAUCUCCAUUUCACAUGAGGAUCACCCAUGUCAGGAUAUACUAAGAGGC | 9.39 nM | 24.5 nM |  | 
39 | GUGCGGUAGGAGAAGGACGGAGGCUUCUUUUCAUACAUGAGGAUCACCCAUGUAGGAUAUCCUACCUCACGCGGCCUACUACUG | 8.36 nM | 7.7 nM |  | 
40 | GUGGUGCAUAUACGUGGAUGUACAUGAGGAUCACCCAUGUAAGAGGAUAUGCGGAUACUAGCUCAGCAGAAGGCUUACAAAUGC | 9.75 nM | 27.5 nM |  | 
41 | GGAUAGGACAGAGGAUAUACGUGCUAGAGAUACUAGCAAAAUUUCCUCACAUGAGGAUCACCCAUGUAGAAGGCUGUCCCAUCG | 15.3 nM | 327 nM |  | 
